Measured values gathered from unrelated publications.
Lines come from different studies, so protocols differ.
Target: Inhibitor of nuclear factor kappa-B kinase subunit alpha (CHUK, Homo sapiens, UniProt O15111)
One construct used (O15111 1-745): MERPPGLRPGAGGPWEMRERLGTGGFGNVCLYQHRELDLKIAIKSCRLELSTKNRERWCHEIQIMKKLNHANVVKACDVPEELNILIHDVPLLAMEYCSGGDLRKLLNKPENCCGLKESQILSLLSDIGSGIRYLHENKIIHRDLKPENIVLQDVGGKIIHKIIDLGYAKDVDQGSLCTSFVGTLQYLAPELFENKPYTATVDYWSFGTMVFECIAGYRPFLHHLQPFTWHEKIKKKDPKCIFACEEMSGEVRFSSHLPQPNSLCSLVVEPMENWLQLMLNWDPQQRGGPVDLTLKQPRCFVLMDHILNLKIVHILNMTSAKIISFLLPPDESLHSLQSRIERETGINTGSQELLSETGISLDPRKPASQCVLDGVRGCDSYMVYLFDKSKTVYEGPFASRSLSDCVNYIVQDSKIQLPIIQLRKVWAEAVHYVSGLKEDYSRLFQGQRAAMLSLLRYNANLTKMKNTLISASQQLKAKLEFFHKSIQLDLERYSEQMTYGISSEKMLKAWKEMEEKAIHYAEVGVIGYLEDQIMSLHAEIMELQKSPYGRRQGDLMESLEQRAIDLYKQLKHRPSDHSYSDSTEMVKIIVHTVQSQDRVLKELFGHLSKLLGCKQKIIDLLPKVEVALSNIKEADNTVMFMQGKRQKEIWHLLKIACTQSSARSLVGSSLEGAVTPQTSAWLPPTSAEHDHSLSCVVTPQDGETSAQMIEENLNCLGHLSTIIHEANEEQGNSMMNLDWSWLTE

Compound | test | setting | endpoint | result
C=CC(=O)N1CCC([C@@H]2CCNc3c(C(N)=O)c(-c4ccc(Oc5ccccc5)cc4)nn32)CC1 | enzyme activity, inhibitor | 1 µM | inhibition | 0%
N#Cc1ccc(NC(=O)Nc2ccccc2)cc1 | cell-free assay, competition with immobilised ligand | 25 µM | remaining binding | 85%
COc1ccc2oc(-c3ccc4nc(N)oc4c3)c/c(=N\c3ccccc3NC(=O)CCN)c2c1 | binding | 1 µM | remaining binding | 94%
C[C@H]1CC[C@H](n2c3cnccc3c3cnc(Nc4ccc5c(n4)CCN(C(=O)CO)C5)nc32)CC1 | cell-free assay | 1 µM | remaining signal | 76%
C=CC(=O)N1CCC[C@@H](n2nc(-c3ccc(Oc4ccccc4)cc3)c3c(N)ncnc32)C1 | enzyme activity, inhibitor | 1 µM | inhibition | 16%
CCCCC(=O)Nc1ccc(-c2ccc3ncn(CCC)c(=O)c3c2)cn1 | binding, competition with immobilised ligand | 0.5 µM | remaining binding | 100%
COc1ccc2[nH]c3c4[nH]c5ccc(OC)cc5c4c4c(c3c2c1)C(=O)NC4=O | binding | 1 µM | remaining binding | 89%
C#Cc1cnc(Nc2ccnc(CO)c2)nc1Nc1ccccc1S(C)(=O)=NC#N (centres unmarked) | cell-free assay | 1 µM | remaining signal | 100%
